Bioassay records: PubChem BioAssay, The Scripps Research Institute Molecular Screening Center
TCR-CD3 inh: blocks the human TCR-CD3 interaction | TAMRA-labeled TCR probe fluorescence, biochemical | inhibition, % at 9.4 µM | actives 0.37% (n = 360,000) | AID 651800; in the data active = inhibition above about 19%;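 also: recombinant mutant TCR 2C K166C tagged with TAMRA read by polarization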
PRMT1 inh: PRMT1 (human) inhibition, primary screen; Q99873; recombinant PRMT1, activity-based probe fluorescence polarization; inhibition, % at 2.79 µM; actives 1.3% (n = 370,000);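 active = inhibition above about 21% made by adding two undisclosed values, limit read from the data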
SIAE primary: blocks human sialic acid acetylesterase; inhibition, % at 9.66 µM; Q9HAT2; actives 0.69% (n = 370,000); SIAE FP-Rh probe binding, fluorescence polarization; AID 1053197;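 active = inhibition above a cutoff: mean of compounds within the control limits plus 3 SD of those, cut at about 17% in these data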
mABHD4 FP: inhibitors of mouse ABHD4 | Q8VD66 | purified mABHD4, FP-Rh probe fluorescence polarization | inhibition, % at 8.92 µM | actives 0.54% (n = 370,000) | AID 720543;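 active = inhibition exceeding the mean over every tested compound plus 3 SD, cut at about 30% in these data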
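Test system: mouse ABHD4 enzyme, wild type. Reagent: FP-Rh fluorescent activity-based probe, added after compound pre-incubation. Timing: pre-incubation 45 min, probe exposure 60 min, at 25 °C. Technique: FP readout, ex 525 nm / em 598 nm. Benchmarks: high control S159A mutant with DMSO, low control median of compound wells.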
rCAG RNA binder: molecules binding r(CAG) RNA repeats | r(CAG) RNA repeat, TO-PRO-1 dye displacement fluorescence | inhibition, % at 3 µM | actives 1.3% (n = 370,000) | AID 651821;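 active = inhibition above the plate cutoff, the mean of all test compounds on that plate plus 3 SD, cut at about 35% in these data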;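 also: higher means more dye released from RNA so lower well fluorescence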
HTRA1 inhibitor: HTRA1 (human) protease inhibition; Q92743; recombinant HTRA1, FP-rhodamine activity-based probe, fluorescence polarization; inhibition, % at 5.96 µM; actives 0.5% (n = 340,000); in the data active = inhibition above about 36%
Target sequence (Q92743 whole entry, looked up): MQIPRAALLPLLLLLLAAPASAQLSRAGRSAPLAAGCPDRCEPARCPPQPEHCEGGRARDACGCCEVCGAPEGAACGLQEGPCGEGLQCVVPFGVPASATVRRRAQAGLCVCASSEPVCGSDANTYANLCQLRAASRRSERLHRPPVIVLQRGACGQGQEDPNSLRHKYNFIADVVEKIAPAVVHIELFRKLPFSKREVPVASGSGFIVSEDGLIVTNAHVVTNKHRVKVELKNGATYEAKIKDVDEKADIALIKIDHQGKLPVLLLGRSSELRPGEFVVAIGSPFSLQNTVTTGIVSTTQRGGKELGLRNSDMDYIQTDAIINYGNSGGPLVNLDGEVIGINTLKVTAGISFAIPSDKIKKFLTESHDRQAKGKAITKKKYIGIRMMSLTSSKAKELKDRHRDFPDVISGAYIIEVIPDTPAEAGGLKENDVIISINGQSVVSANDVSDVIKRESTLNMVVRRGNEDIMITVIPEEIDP
mABHD4 conf: ABHD4 (mouse) inhibition, FP confirmation; inhibition, % at 8.92 µM; purified mABHD4, FP-Rh probe fluorescence polarization; actives 55% (n = 1,800); shares compounds with mABHD4 FP;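 active = mean inhibition across replicates above the hit cutoff set in the primary screen, cut at about 30% in these data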
Hits are given with their value; - = inactive; . = not tested or not shown; ! = not confirmed by another sample. The list is not random: actives were taken first. Their share in the collection is about 3.5%.

SMILES	TCR-CD3 inh	PRMT1 inh	SIAE primary	mABHD4 FP	rCAG RNA binder	HTRA1 inhibitor	mABHD4 conf
Oc1c(Cl)cc(Oc2cc(Cl)c(O)c(CN3CCOCC3)c2)cc1CN1CCOCC1	-	-	-	-	-	-	.
COc1ccc(OCC(=O)Nc2nc3ccccc3[nH]2)cc1	-	-	-	39	-	-	39
C=CCCC(=O)N[C@H]1CC[C@@]23CCCN2C(=O)CCC[C@H]3[C@H]1CCC	.	-	-	-	.	.	.
COc1ccc(COC[B-](F)(F)F)cc1	-	-	-	43.6	-	-	-
CC(=O)C1CCC2C3CC=C4CC(SC(=N)N)CCC4(C)C3CCC12C (stereo not drawn)	-	-	-	46	-	-	38
CCCCCn1c(=O)c(C(=O)c2ccccc2)nc2ccccc21	-	-	-	-	-	-	.
NC(=O)c1ccc(NC(=O)COc2cccc3c2CCNC3=O)cc1	-	-	-	105	-	-	-
CCC(CO)Oc1cc(NCc2ccc(C(C)(C)C)cc2)c2ncn(C(C)C)c2c1 (stereo not drawn)	-	-	-	30	-	-	34
COc1cccc(OC)c1C(=O)Nc1ccc(N2CCCC2)cc1	-	-	-	33	-	-	38
CCOc1ccc(NS(=O)(=O)c2ccc(NS(C)(=O)=O)cc2)cc1	-	-	-	-	-	-	.
COc1ccc(C2C(C(=O)N3CCN(C=O)CC3)CC(=O)N2c2ccc(OC)cc2)cc1 (stereo not drawn)	.	-	-	-	-	.	.
CC(=O)C1=C(C)NC2=C(C(=O)c3ccccc32)C1c1ccccc1 (stereo not drawn)	-	-	-	41	-	-	83
COc1ccc2c(ccc[n+]2[O-])c1	-	-	-	-	-	-	.
COc1cc(C(=O)OCc2csc(CC(=O)Nc3ccccc3C)n2)ccc1OCC(C)C	-	-	-	42.9	-	-	-
COc1ccc(-c2nnc(CSc3nc4ccccc4c(=O)n3CC(C)C)o2)cc1OC	-	-	-	31	-	-	-
COC(=O)CN(Cc1cn(Cc2ccccc2)nn1)S(=O)(=O)c1ccccc1Br	.	-	-	-	-	.	.
CCc1ccc(S(=O)(=O)Nc2cc(SCC(=O)O)c(O)c3ccccc23)cc1	-	77	-	31	-	-	45
Cc1cc(=O)oc2c(CN3CCCC3)c(O)c(Cl)cc12	-	-	-	-	-	-	.
Cc1nc(N)sc1-c1csc(N(C)c2ccc(O)cc2)n1	-	-	-	34	-	-	-
COc1cc(OC)cc(C(=O)Nc2nc(CC(=O)NCc3ccc(F)cc3)cs2)c1	-	-	-	43	-	-	35
Oc1ccc2[nH]cc(-c3cccs3)c2c1-c1ccccc1	.	-	-	-	-	.	.
CC1Oc2ccccc2C=C1/C=N/Nc1ccc(C(=O)O)cc1 (stereo not drawn)	-	-	-	32	-	-	31
COc1ccccc1C(=O)NC1CCCCN(Cc2cccc(Cl)c2)C1=O (stereo not drawn)	.	-	-	-	-	.	.
COC(=O)C1CN(Cc2cn(CCOC(C)=O)nn2)CCS(=O)(=O)N1Cc1ccc(F)cc1 (stereo not drawn)	.	-	-	-	-	.	.
CCC(C(=O)OCc1csc(CC(=O)Nc2ccccc2C)n1)c1ccccc1 (stereo not drawn)	-	-	-	29.5	-	-	-
SMILES	TCR-CD3 inh	PRMT1 inh	SIAE primary	mABHD4 FP	rCAG RNA binder	HTRA1 inhibitor	mABHD4 conf
COc1ccc([C@@H]2CC=C(C(=O)O)[C@H](c3ccccc3)N2S(=O)(=O)c2ccc(C)cc2)cc1OC	-	-	-	-	-	-	.
CCN=c1scc(C)n1/N=C/c1cc(Br)c(O)c(OC)c1	-	-	-	30	-	-	33
C=CCS/C(N)=N\N=C\c1cc(Br)cc([N+](=O)[O-])c1O	-	-	-	30.6	-	-	-
COc1cccc(/C=N/Nc2ccccc2C(=O)O)c1O	-	-	-	-	-	-	.
CC(C)N1CCc2c(sc(NC(=O)c3ccc(S(=O)(=O)N4CCOCC4)cc3)c2C#N)C1	.	.	.	.	.	-	.
COC(=O)C1CN(Cc2cn(Cc3ccc(C)cc3)nn2)CCS(=O)(=O)N1Cc1ccc(OC)cc1 (stereo not drawn)	.	-	-	-	-	.	.
O=C(O)c1ccc(N2CCN(C(c3ccccc3)c3ccccc3)CC2)c([N+](=O)[O-])c1	-	-	-	32	-	-	47
CCN(C(=O)c1ccc(S(C)(=O)=O)cc1)C12CC3CC(CC(C3)C1)C2	-	-	-	93	-	-	-
CCOc1ccc(C(=O)Nc2nc3ccccc3[nH]2)cc1OCC	-	-	-	35	-	-	40
CCOc1ccc(N2C(=O)C(Cl)=C(Nc3ccccc3O)C2=O)cc1	-	22	-	34	-	-	-
CC(C)[C@H](NC(=O)OC(C)(C)C)c1cc(C(=O)NCCc2c[nH]c3ccccc23)c(N)s1	-	-	-	-	-	.	.
O=C(CN1CCN(c2nc(-c3ccccc3)cs2)CC1)Nc1ccc(Cl)cc1	.	-	-	-	-	.	.
CCCCC#CC(CC)NCc1ccc(OC)cc1OC (stereo not drawn)	.	-	-	-	.	.	.
N#CCC(=O)NNc1c([N+](=O)[O-])cc(C(F)(F)F)cc1[N+](=O)[O-]	-	-	-	43	-	.	-
CNC[C@@H](CC1CCCCC1)NC[C@H](CC(C)C)NCCc1cccc(C(F)(F)F)c1	-	-	-	31	-	-	52
c1ccc2c(-c3ccc(OCCN4CCCCC4)cc3)c(-c3ccsc3)sc2c1	-	-	-	40	-	-	-
O=C(OCc1cn(Cc2ccccc2F)nn1)N1CCOCC1	.	-	-	-	-	.	.
C#CCNC(=O)C[C@H]1C[C@@]2(C(=O)OC)C(=C[C@H](COCc3ccccc3)O[C@@H]2C)N(Cc2ccccc2)C1=O	.	-	-	-	-	.	.
O=C(CCN1CCC(c2ccccc2)C1)c1ccccc1 (stereo not drawn)	.	.	.	.	.	-	.
O=C(C[N+]12CC[N+](CC(=O)c3ccc(F)cc3)(CC1)CC2)c1ccc(F)cc1	-	-	-	-	-	-	.
CN=c1scc(C)n1/N=C/c1cc(Br)c(O)c(Br)c1	-	-	-	-	-	-	.
O=C(CSc1ncnc2sc3c(c12)CCCC3)Nc1ccc(Oc2ccccc2)cc1	.	-	-	-	-	.	.
Cc1ccn2c(NC3CCCCC3)c(C)nc2c1	-	-	-	-	-	-	.
